Columns and labels:
LS174T [1] = experiment: Parent […] tested for the cytotoxicity in LS174T cells; assay type: functional, cell-based; conditions: Homo sapiens
LS174T [2] = experiment: Tested for the cytotoxicity in LS174T cells after activation by enzyme nitroreductase/NADH; assay type: functional, cell-based; conditions: Homo sapiens
Procedure, shortened: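 Human adenocarcinoma LS174T cells were seeded at 2000 cells/well and exposed to a range of prodrug concentrations together with nitroreductase and NADH cofactor for 1 h. Cells were washed and grown for 3 days. IC50 is the prodrug dose giving 50% growth inhibition versus drug-free controls.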

LS174T [3] = experiment: The compound was evaluated for Activation Factor; assay type: functional, Homo sapiens
LS174T [4] = experiment: Tested for the cytotoxicity in LS174T cells before activation by enzyme nitroreductase/NADH; assay type: functional, cell-based; conditions: Homo sapiens
Procedure, shortened: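 LS174T adenocarcinoma cells were seeded at 2000 cells/well and treated with various prodrug concentrations for 1 h without enzyme. They were washed and incubated for 3 days. IC50 is the dose inhibiting growth by 50% relative to drug-free controls.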

LS174T [5] = experiment: Tested for the cytotoxicity in LS174T cells; 0.001-0.01; assay type: functional, cell-based; conditions: Homo sapiens

Compound	IC50 (LS174T [1]) [µM]	IC50 (LS174T [2]) [µM]	Activation Factor (LS174T [3])	IC50 (LS174T [4]) [µM]	IC50 (LS174T [5]) [µM]
COc1cc2c(cc1OCc1ccccc1)N(C(=O)OCc1ccc([N+](=O)[O-])cc1)[C@@H](O)[C@@H]1CCCN1C2=O	0.008	5	>100	> 500	
COc1cc2c(cc1OCCCOc1cc3c(cc1OC)C(=O)N1CCC[C@H]1[C@H](O)N3C(=O)OCc1ccc([N+](=O)[O-])cc1)N(C(=O)OCc1ccc([N+](=O)[O-])cc1)[C@@H](O)[C@@H]1CCCN1C2=O	0.0005	13.7	15.7	215	
C/C=C1/C[C@H]2C=Nc3cc(OCc4ccccc4)c(OC)cc3C(=O)N2C1					0.01
C/C=C1/C[C@H]2[C@H](O)N(C(=O)OCc3ccc([N+](=O)[O-])cc3)c3cc(OCc4ccccc4)c(OC)cc3C(=O)N2C1	0.001	6.4	13.5	86.2	

— ChEMBL document CHEMBL1133066, “Design and synthesis of novel pyrrolobenzodiazepine (PBD) prodrugs for ADEPT and GDEPT” (Bioorg Med Chem Lett, 2000)
